Laboratory results reported in ChEMBL document CHEMBL1275434, “In vitro evaluation of CBR-2092, a novel rifamycin-quinolone hybrid antibiotic: studies of the mode of action in Staphylococcus aureus” (Antimicrob Agents Chemother, 2008).
Converted amounts (≈) assume the structure as drawn. The source made the active and inactive calls. The calls are words filed in the database; no cut-off is given here.

Key:
[1] = tested on: Staphylococcus aureus; assay: Antimicrobial activity against Staphylococcus aureus CB1880 harboring rpoB R484H mutant gene; type: functional
[2] = tested on: Staphylococcus aureus; assay: Antimicrobial activity against Staphylococcus aureus CB1881 harboring rpoB R484H mutant gene and L520 deficient gyrA gene by broth microdilution method; type: functional
Summary of the method: (§1)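 CLSI broth microdilution MIC in MHII broth with 0.002% (vol/vol) polysorbate 80. Isolates came from daily stepwise broth passage at sub-MIC drug (MHII without polysorbate 80, 10^6 CFU/ml inoculum, 20–24 h shaking at 37°C), were purified drug-free, and were sequenced at target loci.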

[3] = tested on: Staphylococcus aureus; assay: Antimicrobial activity against Staphylococcus aureus CB1881 harboring rpoB R484H mutant gene and L520 deficient gyrA gene; type: functional
[4] = tested on: Staphylococcus aureus; assay: Antimicrobial activity against Staphylococcus aureus CB1882 harboring rpoB R484H mutant gene, L520 deficient gyrA gene and R236 duplicated parC gene by agar dilution method; type: functional
Summary of the method: (§2)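 CLSI agar dilution MIC on MHII base medium against stepwise-passage isolates; passage was in MHII broth without polysorbate 80, daily at 37°C.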

[5] = tested on: Staphylococcus aureus; assay: Antimicrobial activity against Staphylococcus aureus CB1883 harboring rpoB R484H mutant gene, L520 deficient gyrA gene, gyrA S84L mutant gene and R236 duplicated par C gene; type: functional
[6] = tested on: Staphylococcus aureus; assay: Antimicrobial activity against Staphylococcus aureus CB1884 harboring rpoB R484H mutant gene, L520 deficient gyrA gene, gyrA S84L mutant gene, R236 duplicated par C gene and parC H103Y mutant gene by agar dilution method; type: functional; summary of the method: as §2
[7] = tested on: Staphylococcus aureus; assay: Antimicrobial activity against Staphylococcus aureus CB1875 harboring gyrA […], parC R298K mutant genes and LNVIKEE461 inserted parC gene by broth microdilution method; type: functional; summary of the method: as §1
[8] = tested on: Staphylococcus aureus; assay: Antimicrobial activity against Staphylococcus aureus CB1884 by agar dilution method; type: functional; summary of the method: as §2
[9] = tested on: Staphylococcus aureus; assay: Antimicrobial activity against Staphylococcus aureus CB370 harboring rpoB H481Y mutant gene by broth microdilution method; type: functional
Summary of the method: (§3)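 CLSI broth microdilution MIC in cation-adjusted Mueller-Hinton (MHII) broth supplemented with 0.002% (vol/vol) polysorbate 80, included to limit compound loss to plastic surfaces.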

[10] = tested on: Staphylococcus aureus; assay: Antimicrobial activity against Staphylococcus aureus CB1952 harboring rpoB S486L, gyrA […], gyrA E88Q, gyrA G532S, parC S80F, parC E84L mutant genes selected after CBR-2092 exposure for 21 days by agar dilution method; type: functional; conditions: CB1952, 504 h
Summary of the method: (§4)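 CLSI agar dilution MIC on MHII base medium against strains from multistep passage (up to 20–21 days) of parents with preexisting rifamycin and/or quinolone resistance.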

[11] = tested on: Staphylococcus aureus; assay: Antimicrobial activity against Staphylococcus aureus CB815 harboring rpoB H481Y, gyrA […] and parC S80F mutant genes by agar dilution method; type: functional
Summary of the method: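 CLSI agar dilution MIC with cation-adjusted Mueller-Hinton (MHII) agar as the base medium.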

[12] = tested on: Staphylococcus aureus; assay: Antimicrobial activity against Staphylococcus aureus CB1953 harboring rpoB H481Y, gyrA S84L, gyrA V598I, parC S80F, parC R570H mutant genes selected after CBR-2092 exposure for 7 days by broth microdilution method; type: functional; conditions: CB1953, 168 h; summary of the method: as §3
[13] = tested on: Staphylococcus aureus; assay: Antimicrobial activity against Staphylococcus aureus CB1953 harboring rpoB H481Y, gyrA S84L, gyrA V598I, parC S80F, parC R570H mutant genes selected after CBR-2092 exposure for 7 days by agar dilution method; type: functional; conditions: CB1953, 168 h; summary of the method: as §4
[14] = Inhibition of Staphylococcus aureus wild-type RNA polymerase RpoB
Summary of the method: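 Recombinant S. aureus σA RNA polymerase holoenzyme in a single-round transcription assay using the pGL2B-T7A1-G-less template. The 272-nucleotide G-less RNA product was quantified by gel electrophoresis. IC50 is the concentration halving the product formed without test agent.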

[15] = tested on: DNA gyrase subunit A (Staphylococcus aureus), P20831 [S84L]; assay: Activity at Staphylococcus aureus wild-type GyrA S84L mutant
[16] = tested on: Staphylococcus aureus; assay: Antimicrobial activity against Staphylococcus aureus CB370 harboring rifampin-resistant rpoB H481Y mutant gene by broth microdilution method; type: functional; summary of the method: as §3
[17] = tested on: Staphylococcus aureus; assay: Inhibition of protein synthesis in Staphylococcus aureus CB190 assessed as decrease in L-[3,4,5-3H]leucine incorporation at 0.5 ug/ml; type: functional, organism-based
[18] = tested on: Staphylococcus aureus; assay: Inhibition of cell wall synthesis in Staphylococcus aureus CB190 assessed as decrease in [2,3-3H]D-alanine incorporation at 0.5 ug/ml; type: functional, organism-based
[19] = tested on: Staphylococcus aureus; assay: Antimicrobial activity against rifampin-sensitive Staphylococcus aureus CB190 by broth microdilution method; type: functional; summary of the method: as §3
[20] = tested on: Staphylococcus aureus; assay: Antimicrobial activity against rifampin-sensitive Staphylococcus aureus CB190 harboring rpoB Q468K mutant gene by broth microdilution method; type: functional; summary of the method: as §3
[21] = tested on: Staphylococcus aureus; assay: Antimicrobial activity against rifampin-sensitive Staphylococcus aureus CB190 harboring rpoB H472 mutant gene by broth microdilution method; type: functional; summary of the method: as §3
[22] = tested on: Staphylococcus aureus; assay: Antimicrobial activity against rifampin-sensitive Staphylococcus aureus CB190 harboring rpoB D471Y mutant gene by broth microdilution method; type: functional; summary of the method: as §3
[23] = tested on: Staphylococcus aureus; assay: Antimicrobial activity against rifampin-sensitive Staphylococcus aureus CB190 harboring rpoB N474K mutant gene by broth microdilution method; type: functional; summary of the method: as §3
[24] = tested on: Staphylococcus aureus; assay: Antimicrobial activity against Staphylococcus aureus CB1430 harboring rpoB H481Y, parE E474K and gyrA S84L mutant genes selected after 0.18 ug/ml drug exposure by broth microdilution method; type: functional
Summary of the method: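 CLSI broth microdilution MIC in cation-adjusted Mueller-Hinton (MHII) broth with 0.002% (vol/vol) polysorbate 80. Single-step mutants were selected on agar […], purified by drug-free passage, their phenotype re-verified, and resistance loci sequenced.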

[25] = tested on: Staphylococcus aureus; assay: Antimicrobial activity against Staphylococcus aureus CB1353 harboring rpoB H481Y, parC S80F, parE V458G and gyrA S84L mutant genes selected after 0.53 ug/ml drug exposure by broth microdilution method; type: functional
[26] = tested on: Staphylococcus aureus; assay: Antimicrobial activity against Staphylococcus aureus CB1354 harboring rpoB H481Y, parC S80F, parE R455H and gyrA S84L mutant genes selected after 0.53 ug/ml drug exposure by broth microdilution method; type: functional
[27] = tested on: Staphylococcus aureus; assay: Antimicrobial activity against wild-type Staphylococcus aureus CB190 by broth microdilution method; type: functional; summary of the method: as §3
[28] = tested on: Staphylococcus aureus; assay: Antimicrobial activity against Staphylococcus aureus CB1871 harboring rpoB H481Y mutant gene by broth microdilution method
[29] = tested on: Staphylococcus aureus; assay: Antimicrobial activity against Staphylococcus aureus CB815 harboring rpoB H481Y, gyrA S84L and parC S80F mutant genes by broth microdilution method
[30] = tested on: Staphylococcus aureus; assay: Antimicrobial activity against Staphylococcus aureus CB1416 harboring rpo BH481Y and gyrA L795S mutant genes selected after 0.1 ug/ml drug exposure by broth microdilution method
[31] = tested on: Staphylococcus aureus; assay: Antimicrobial activity against Staphylococcus aureus CB1420 harboring rpoB H481Y and gyrA G584V mutant genes selected after 0.1 ug/ml drug exposure by broth microdilution method
[32] = tested on: Staphylococcus aureus; assay: Antimicrobial activity against Staphylococcus aureus CB1947 harboring rpoB H481Y, gyrA S84L, E697 deficient gyrA, parC G167V mutant genes selected after CBR-2092 exposure for 20 days by broth microdilution method; conditions: CB1947, 480 h

`CO[C@H]1/C=C/O[C@@]2(C)Oc3c(C)c(O)c4c(O)c(c(/C=N/N5CCC(N(C)C6([C@@H]7CCN(c8c(F)cn9c(=O)c(C(=O)O)cc(C%10CC%10)c9c8C)C7)CC6)CC5)c(O)c4c3C2=O)NC(=O)/C(C)=C\C=C\[C@H](C)[C@H](O)[C@@H](C)[C@@H](O)[C@@H](C)[C@H](OC(C)=O)[C@@H]1C` gave a Time [1] of 43 min, an MIC [2] of 0.5 mg/L (≈ 0.415 µM) and a Time [3] of 41 min. The MIC [4] was 0.5 mg/L (≈ 0.415 µM), the Time [5] was 47 min and the MIC [6] was 4 mg/L (≈ 3.32 µM). It also gave an MIC [7] of 0.008 mg/L (≈ 0.00664 µM), an MIC [8] of 4 mg/L (≈ 3.32 µM) and an MIC [9] of 0.12 mg/L (≈ 0.0996 µM). For the same compound, the MIC [10] was 4 mg/L (≈ 3.32 µM), the MIC [11] was 0.25 mg/L (≈ 0.207 µM) and the MIC [12] was 16 mg/L (≈ 13.3 µM). It also gave an MIC [13] of 2 mg/L (≈ 1.66 µM), an IC50 [14] of 0.034 µM and a CC50 [15] greater than 150 µM. For the same compound, the MIC [16] was 0.12 mg/L (≈ 0.0996 µM), the Activity [17] was “Active” and the Activity [18] was “Active”. The MIC [19] was 0.015 mg/L (≈ 0.0124 µM), the MIC [20] was 0.5 mg/L (≈ 0.415 µM) and the MIC [21] was 0.12 mg/L (≈ 0.0996 µM). It also gave an MIC [22] of 0.25 mg/L (≈ 0.207 µM), an MIC [23] of 0.25 mg/L (≈ 0.207 µM) and an MIC [24] of 16 mg/L (≈ 13.3 µM). It also gave an MIC [25] of 16 mg/L (≈ 13.3 µM), an MIC [26] of 16 mg/L (≈ 13.3 µM) and an MIC [27] of 0.015 mg/L (≈ 0.0124 µM). For the same compound, the MIC [28] was 0.12 mg/L (≈ 0.0996 µM), the MIC [29] was 2 mg/L (≈ 1.66 µM) and the MIC [30] was 0.5 mg/L (≈ 0.415 µM). The MIC [31] was 0.5 mg/L (≈ 0.415 µM) and the MIC [32] was 4 mg/L (≈ 3.32 µM).
